Here are results for 2 molecules from paper PMC7820547 (iScience, 2021).

Numbering of substitutions follows the chain as printed.

One assay concerns the target T1, hSHMT1 WT (Homo sapiens, UniProt P34896).
T1 sequence (P34896 1-483): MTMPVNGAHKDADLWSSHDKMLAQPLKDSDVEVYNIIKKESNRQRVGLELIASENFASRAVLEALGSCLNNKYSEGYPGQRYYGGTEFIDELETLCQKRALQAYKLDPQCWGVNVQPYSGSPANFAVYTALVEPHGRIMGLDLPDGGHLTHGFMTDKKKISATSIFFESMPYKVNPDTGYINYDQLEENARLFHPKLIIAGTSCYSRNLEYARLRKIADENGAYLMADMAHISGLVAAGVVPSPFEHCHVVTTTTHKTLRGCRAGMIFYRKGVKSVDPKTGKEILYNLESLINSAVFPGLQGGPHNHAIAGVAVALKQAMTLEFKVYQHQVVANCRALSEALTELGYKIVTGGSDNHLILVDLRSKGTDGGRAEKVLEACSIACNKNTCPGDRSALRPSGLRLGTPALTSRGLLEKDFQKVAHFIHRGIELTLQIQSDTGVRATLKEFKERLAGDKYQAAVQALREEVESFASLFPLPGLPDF
The assay can be described thus: Surface plasmon resonance binding of Gly-DCA to hSHMT1 WT. Put shortly:
(§1)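 His6-hSHMT1, wild type or point mutant, was captured fresh on an NTA sensor chip each cycle. Contact 30 s, dissociation 300 s; Kd by Scatchard analysis.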
On the technique in general: In SPR one partner is held on a chip, and binding of the other changes the refractive index at the surface.

Another assay concerns the target T2, hSHMT1 E75L (Homo sapiens, UniProt P34896, E75L).
T2 sequence (P34896 1-483 E75L): T1 sequence (P34896 1-483) with E75L
The assay is described as follows: Surface plasmon resonance binding of Gly-DCA to mutant hSHMT1 E75L. In a few lines: as §1

Another assay addresses T3, hSHMT1 R402A (Homo sapiens, UniProt P34896, R402A).
T3 sequence (P34896 1-483 R402A): T1 sequence (P34896 1-483) with R402A
The assay can be described thus: Surface plasmon resonance binding of Gly-DCA to mutant hSHMT1 R402A. The note with it: SPR, 25°C. Put shortly:
as §1

In a further assay the target is T4, hSHMT2 WT (Homo sapiens, UniProt P34897).
T4 sequence (P34897 30-504): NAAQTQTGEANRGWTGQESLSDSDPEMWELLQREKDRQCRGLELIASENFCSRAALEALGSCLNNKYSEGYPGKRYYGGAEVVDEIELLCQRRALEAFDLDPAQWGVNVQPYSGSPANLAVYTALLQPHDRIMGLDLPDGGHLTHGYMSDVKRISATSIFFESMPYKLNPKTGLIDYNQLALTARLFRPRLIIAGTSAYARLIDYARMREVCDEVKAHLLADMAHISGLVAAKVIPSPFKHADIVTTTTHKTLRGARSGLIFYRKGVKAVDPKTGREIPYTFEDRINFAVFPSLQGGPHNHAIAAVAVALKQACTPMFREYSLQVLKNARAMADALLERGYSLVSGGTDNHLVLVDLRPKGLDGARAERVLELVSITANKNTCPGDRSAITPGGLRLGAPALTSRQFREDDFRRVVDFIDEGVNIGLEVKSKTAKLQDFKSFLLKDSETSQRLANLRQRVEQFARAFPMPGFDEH
The assay is described as follows: Surface plasmon resonance binding of Gly-DCA to hSHMT2 WT. In a few lines: (§2)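 Wild-type or mutant His6-hSHMT2 was captured on an NTA sensor chip in each cycle. Analyte (test compound) was run at 0.8, 0.4, 0.2, 0.1, 0.05 and 0.025 µM in 10 mM HEPES pH 7.5, 200 mM NaCl, 2 mM β-mercaptoethanol, 50 µM PLP, 0.01% Tween 20 and 5% DMSO. Contact 30 s, dissociation 300 s; Scatchard-derived Kd.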

The next assay addresses T5, hSHMT2 E98L (Homo sapiens, UniProt P34897, E98L).
T5 sequence (P34897 30-504 E98L): T4 sequence (P34897 30-504) with E69L
The assay can be described thus: Surface plasmon resonance binding of Gly-DCA to mutant hSHMT2 E98L. The note with it: SPR, 25°C. In a few lines: as §2

A further assay addresses T6, hSHMT2 R425A (Homo sapiens, UniProt P34897, R425A).
T6 sequence (P34897 30-504 R425A): T4 sequence (P34897 30-504) with R396A
The assay can be described thus: Surface plasmon resonance binding of Gly-DCA to mutant hSHMT2 R425A. The note with it: SPR, 25°C. In a few lines:
as §2

Assay [1] concerns the target T7, hSHMT2 (Homo sapiens, UniProt P34897).
T7 sequence (P34897 30-504): T4 sequence (P34897 30-504)
The assay is described as follows: Isothermal titration calorimetry. It counts as binding. Put shortly:
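Purified His6-hSHMT2 (28.9 µM) in the cell was titrated with 300 µM test compound from the syringe at 37 °C, stirring 750 rpm. One small initial injection, then 12 injections at 180 s intervals; thermodynamic parameters were calculated from the titration.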
A general note: Isothermal titration calorimetry measures the heat released or taken up as one component is titrated into another.

Assay [2] addresses T8, hSHMT1 (Homo sapiens, UniProt P34896).
T8 sequence (P34896 1-483): T1 sequence (P34896 1-483)
The assay is described as follows: Differential scanning calorimetry. It counts as binding. The note with it: DSC, 50 μM Gly-DCA, 18 μM hSHMT1; Tm without ligand 69.6°C. Put shortly: (§3)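 Recombinant His6-tagged human enzyme from E. coli BL21(DE3)pLysS, Ni-NTA then gel filtration. Scanned 20 to 110 °C at 1 °C/min in 10 mM HEPES pH 7.5, 0.5 mM EDTA, 2 mM β-mercaptoethanol and 1% DMSO, with 18 µM (1.0 mg/mL) enzyme and 50 µM test compound. hSHMT1 used 100 mM NaCl and no PLP; hSHMT2 used 200 mM NaCl and 50 µM PLP. Non-two-state denaturation model fitted.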
(In DSC, transitions show as peaks or steps in heat flow.)

The target in assay [3] is T7, hSHMT2. The assay is described as follows: Differential scanning calorimetry. The format is binding. To be noted: DSC, 50 μM Gly-DCA, 18 μM hSHMT2, 50 μM PLP; Tm without ligand 65.1°C. Put shortly:
as §3

Assay [4] deals with T8, hSHMT1. The note with it: ITC, ref Nonaka et al., 2019, cited from earlier work.
In assay [5] the target is T7, hSHMT2. The assay is described as follows: Inhibition assay of Ser-Gly conversion. It counts as biochemical.
The mark [6] stands for this setting: ITC, 37°C, pH 7.5, 200 mM NaCl, 50 μM PLP.

The Kd is the free concentration of one partner at which half of the binding sites on the other are occupied at equilibrium, for simple one-to-one binding. At hSHMT1 WT, `CC(CCC(=O)NCC(=O)O)C1CCC2C3CCC4CC(O)CCC4(C)C3CC(O)C12C` (stereo not shown) [Gly-DCA, glycodeoxycholic acid] came in with a Kd of 7.6 µM. The molecule also gave a dissociation constant Kd on hSHMT1 E75L of 73.5 µM. Also, on hSHMT1 R402A, the “binding affinity for hSHMT1 R402A” value is “too weak to quantitate”. The Kd at hSHMT2 WT is 0.064 µM. The “binding affinity for hSHMT2 E98L” value on hSHMT2 E98L is “too weak to quantitate”. Moreover, the “binding affinity for hSHMT2 R425A” value at hSHMT2 R425A was “too weak to quantitate”. Besides, the Kd on hSHMT2 [1] stood at 0.25 µM. The “hSHMT2 N (stoichiometry, binding ratio)” value at hSHMT2 [1] (ITC, 37°C) was found to be 0.83. At hSHMT2 [1] (setting [6]), the “hSHMT2 ΔG” value is -9.4 kcal/mol, the “hSHMT2 ΔH” value was -8.6 kcal/mol and the “hSHMT2 −TΔS” value is -0.8 kcal/mol. On hSHMT1 [2], the “Tm of hSHMT1 w/ Gly-DCA” value was 78.8 °C. The “Tm of hSHMT2 w/ Gly-DCA” value at hSHMT2 [3] was determined as 77.4 °C. In addition, on hSHMT1 [4] (100 mM NaCl, 0 µM PLP), the “hSHMT1 ΔG” value was -7.4 kcal/mol, the “hSHMT1 ΔH” value is -2.2 kcal/mol and the “hSHMT1 −TΔS” value was -5.2 kcal/mol. Besides, on hSHMT1 [4], the “hSHMT1 N (stoichiometry, binding ratio)” value was 1.06. Besides, the dissociation constant Kd at hSHMT1 [4] (read-out: hSHMT1 Kd, 100 mM NaCl, 0 µM PLP) was 5.7 µM.
Usually IC50 stands for the midpoint of a concentration-inhibition curve. Read a low IC50 as higher potency. The molecule `C[C@H](CCC(=O)NCCS(=O)(=O)O)[C@H]1CC[C@H]2[C@@H]3CC[C@@H]4C[C@H](O)CC[C@]4(C)[C@H]3CC[C@]12C` [Tau-LCA, taurolithocholic acid] had an IC50 on hSHMT2 [5] of 2.6 µM.
